Nine compounds from ChEMBL document CHEMBL1148035, “Isolation of bioactive and other oxoaporphine alkaloids from two annonaceous plants, Xylopia aethiopica and Miliusa cf. banacea” (J Nat Prod, 1994) can be followed below.

In assay [1] the test system is Saccharomyces cerevisiae. Put plainly: DNA damaging activity against rad 52 DNA repair gene/topoisomerase 1 deficient Saccharomyces cerevisiae mutant assessed as drug level required to produce 12 mm zone of inhibition well after 48 hrs. It is filed as functional. The procedure, abridged: (§1)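 Yeast agar-well diffusion assay: test material in a 100 μl well, incubated 48 h at 37°. IC12 is the concentration in μg/ml giving a 12 mm diameter zone of inhibition around the well. Reported values are averages of 2 or 3 determinations.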

For assay [2], the system named is Saccharomyces cerevisiae. Put plainly: DNA damaging activity against rad 52 DNA repair gene deficient Saccharomyces cerevisiae mutant assessed as drug level required to produce 12 mm zone of inhibition after 48 hrs. The assay is classed as functional. In a few lines:
as §1

Assay [3] relates to Saccharomyces cerevisiae. Put plainly: DNA damaging activity against rad 6 DNA repair gene deficient Saccharomyces cerevisiae mutant assessed as drug level required to produce 12 mm zone of inhibition well after 48 hrs. It is filed as functional. In a few lines:
as §1

Assay [4] deals with Saccharomyces cerevisiae. Put plainly: DNA damaging activity against wild type Saccharomyces cerevisiae expressing rad DNA repair gene assessed as drug level required to produce 12 mm zone of inhibition after 48 hrs. The assay is classed as functional. The procedure, abridged: as §1
For assay [5], the target named is DNA topoisomerase 2-alpha (Homo sapiens, UniProt P11388). In words: Inhibition of DNA topoisomerase 2 assessed as bacteriophage P4 DNA unknotting after 30 mins.
DNA topoisomerase 2-alpha, sequence (P11388 whole entry, the tested form may be a part): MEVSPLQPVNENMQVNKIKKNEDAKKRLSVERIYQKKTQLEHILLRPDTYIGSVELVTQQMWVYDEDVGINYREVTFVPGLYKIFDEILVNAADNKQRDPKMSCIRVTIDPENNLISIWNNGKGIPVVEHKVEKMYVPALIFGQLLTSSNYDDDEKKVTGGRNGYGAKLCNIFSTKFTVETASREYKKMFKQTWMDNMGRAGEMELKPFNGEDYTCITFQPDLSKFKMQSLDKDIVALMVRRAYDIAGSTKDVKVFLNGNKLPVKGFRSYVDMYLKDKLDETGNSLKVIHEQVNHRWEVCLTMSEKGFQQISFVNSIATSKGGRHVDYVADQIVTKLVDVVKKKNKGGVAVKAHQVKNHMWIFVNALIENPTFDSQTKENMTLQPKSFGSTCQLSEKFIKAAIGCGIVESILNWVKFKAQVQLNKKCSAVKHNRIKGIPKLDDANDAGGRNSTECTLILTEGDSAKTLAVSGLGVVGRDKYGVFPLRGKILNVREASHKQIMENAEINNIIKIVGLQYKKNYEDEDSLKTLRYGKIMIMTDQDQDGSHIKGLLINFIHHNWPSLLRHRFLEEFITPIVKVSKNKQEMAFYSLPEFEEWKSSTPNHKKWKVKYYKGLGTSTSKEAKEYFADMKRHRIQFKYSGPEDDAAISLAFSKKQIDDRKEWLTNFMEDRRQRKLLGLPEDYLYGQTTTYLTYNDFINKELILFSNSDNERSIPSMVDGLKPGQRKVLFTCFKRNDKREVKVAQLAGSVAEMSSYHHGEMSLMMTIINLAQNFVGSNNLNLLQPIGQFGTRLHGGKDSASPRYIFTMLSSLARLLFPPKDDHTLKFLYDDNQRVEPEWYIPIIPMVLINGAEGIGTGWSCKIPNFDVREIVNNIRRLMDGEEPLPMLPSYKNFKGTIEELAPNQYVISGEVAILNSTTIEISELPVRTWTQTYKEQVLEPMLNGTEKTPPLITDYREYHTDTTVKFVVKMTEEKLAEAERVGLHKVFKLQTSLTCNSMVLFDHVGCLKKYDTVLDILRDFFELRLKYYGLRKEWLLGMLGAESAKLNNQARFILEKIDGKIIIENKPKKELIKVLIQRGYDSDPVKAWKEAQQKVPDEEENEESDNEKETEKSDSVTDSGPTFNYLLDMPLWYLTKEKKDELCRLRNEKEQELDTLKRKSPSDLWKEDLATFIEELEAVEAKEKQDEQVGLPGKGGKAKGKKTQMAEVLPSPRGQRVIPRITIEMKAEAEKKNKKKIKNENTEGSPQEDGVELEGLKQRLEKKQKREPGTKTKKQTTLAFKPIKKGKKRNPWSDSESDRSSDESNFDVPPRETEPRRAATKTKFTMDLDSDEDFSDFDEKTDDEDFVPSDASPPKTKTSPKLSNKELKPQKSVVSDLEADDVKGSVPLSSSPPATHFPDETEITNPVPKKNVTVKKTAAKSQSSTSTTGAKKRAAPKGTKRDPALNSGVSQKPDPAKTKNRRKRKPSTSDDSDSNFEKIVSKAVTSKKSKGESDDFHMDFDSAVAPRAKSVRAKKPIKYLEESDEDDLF
Assay [6] has as its system Saccharomyces cerevisiae. Put plainly: Antifungal activity against rad 6 DNA repair gene deficient Saccharomyces cerevisiae mutant at 500 ug/ml. The assay is classed as functional. Conditions: read-out: IZ. The procedure, abridged: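 Yeast well-diffusion assay against the rad 6 DNA-repair-deficient Saccharomyces cerevisiae strain. Sample is applied at the stated concentration (μg/ml) to a 100 μl well. Plates are incubated 48 h at 37°. Read-out is the diameter of the zone of inhibition, in mm.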

Regarding `CC[C@@]1(O)C(=O)OCc2c1cc1n(c2=O)Cc2cc3ccccc3nc2-1` [CAMPTOTHECIN], the Activity in assay [1] was >20 µg/mL; in assay [2] it was 0.6 µg/mL; in assay [3] it was 8.7 µg/mL.
Regarding `COc1c(OC)c2c3c(nccc3c1OC)C(=O)c1cc3c(cc1-2)OCO3` [OXOPHOEBINE], the Activity in assay [4] is >500 µg/mL; in assay [1], 2.6 µg/mL; in assay [2], 6.4 µg/mL; in assay [3] it was 4.7 µg/mL.
For `COc1cc2ccnc3c2c(c1OC)-c1ccccc1C3=O` [LYSICAMINE], the Activity in assay [1] is 390 µg/mL; in assay [2] it was 300 µg/mL; in assay [3], >500 µg/mL.
Take `COc1c(OC)c2c3c(nccc3c1OC)C(=O)c1ccccc1-2` [HOMOMOSCHATOLINE]: the Activity in assay [1], in assay [2] and in assay [3] was >500 µg/mL in each case.
As for `O=C1c2ccc(O)cc2-c2c3c(cc4ccnc1c24)OCO3`, the concentration for half-maximal inhibition (IC50) in assay [5] is 42.9 µM. Further, the Activity was 72 µg/mL in assay [1] and 295 µg/mL in assay [2].
Turning to `COC1=C(N)C(=O)c2nc(-c3nc(C(=O)O)c(C)c(-c4ccc(OC)c(OC)c4O)c3N)ccc2C1=O` [STREPTONIGRIN], the results for the Activity in assay [1], in assay [2] and in assay [3] were <0.4 µg/mL, 0.4 µg/mL and 2.4 µg/mL, respectively.
In the case of `O=C1c2ccccc2-c2c3c(cc4ccnc1c24)OCO3` [LIRIODENINE], in assay [6], the zone of inhibition at 500 µg/mL came out at 15 mm. Also, the Activity in assay [4] was 500 µg/mL; in assay [2], 16.7 µg/mL.
On to `COc1ccc2c(c1)-c1c3c(cc4ccnc(c14)C2=O)OCO3`, for which the IC50 in assay [5] is 81.9 µM. Moreover, the Activity in assay [1] worked out at 113 µg/mL; in assay [2], 214 µg/mL.
As for `COc1cc2c(cc1OC)-c1c(OC)c(OC)cc3ccnc(c13)C2=O` [OXOGLAUCINE], the Activity in assay [4], in assay [1], in assay [2] and in assay [3] was >500 µg/mL throughout.

By IC50 is commonly meant the concentration that inhibits the measured activity by half.
